The values that follow come from ChEMBL document CHEMBL3102735, “Enhancing the pharmacodynamic profile of a class of selective COX-2 inhibiting nitric oxide donors” (Bioorg Med Chem, 2014).

The structures appear in SMILES notation. ≈ marks a conversion by molar mass, not a printed value. Calls of active or inactive are those of the source. The rule behind the calls is not given here.

In series [1] the test system is Rattus norvegicus. Briefly: Volume of distribution at steady state in Wistar rat at 10 mg/kg, iv by LC-MS/MS analysis. It is filed as ADME, organism-based. Also on record: dose 10 mg/kg, route intravenous. The settings on record: in vivo.
Series [2] can be described thus: Metabolic stability in Sprague-Dawley rat plasma assessed as compound remaining after 60 mins by LC-MS/MS analysis. Conditions: read-out: Stability. In kind it is ADME, cell-free. In short, it runs like this: (§1)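 Compound (12 µL of 1 mM DMSO solution into 588 µL medium) incubated in PBS pH 7.4, pepsin-free SGF pH 1.5, or EDTA rat plasma. Aliquots taken at 0, 30, 60, 120 min and quenched with ice-cold acetonitrile containing internal standard; parent remaining as percent.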

Series [3] in a line: Metabolic stability in Sprague-Dawley rat plasma assessed as compound remaining after 30 mins by LC-MS/MS analysis. It is filed as ADME, cell-free. Conditions: read-out: Stability. In short, it runs like this:
as §1

Series [4] is described as follows: Stability of the compound in simulated gastric fluid assessed as compound remaining at pH 1.5 after 60 mins by LC-MS/MS analysis. In kind it is physicochemical. The settings on record: read-out: Stability. The method, boiled down: (§2)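 1 mM DMSO stock added to 0.01 M PBS (pH 7.4) or 0.05 M simulated gastric fluid without pepsin (pH 1.5 with HCl); incubated in hybridisation oven; aliquots at 0, 30, 60, 120 min quenched with ice-cold acetonitrile containing internal standard; parent remaining (%) measured.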

A short description of series [5]: Solubility of the compound in simulated gastric fluid at pH 1.5 after 90 mins by HPLC analysis. In kind it is ADME. The method, boiled down: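 DMSO stock (20 mM) diluted 2 µL into 198 µL PBS 0.01 M pH 7.4 or pepsin-free SGF 0.05 M pH 1.5, duplicate wells, shaken 90 min at 300 rpm. Filtrates analysed by HPLC with photodiode-array detection against seven-point standards (1–200 µM).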

Series [6] addresses T1, Prostaglandin G/H synthase 2 (Homo sapiens, UniProt P35354).
T1 sequence (P35354 whole entry): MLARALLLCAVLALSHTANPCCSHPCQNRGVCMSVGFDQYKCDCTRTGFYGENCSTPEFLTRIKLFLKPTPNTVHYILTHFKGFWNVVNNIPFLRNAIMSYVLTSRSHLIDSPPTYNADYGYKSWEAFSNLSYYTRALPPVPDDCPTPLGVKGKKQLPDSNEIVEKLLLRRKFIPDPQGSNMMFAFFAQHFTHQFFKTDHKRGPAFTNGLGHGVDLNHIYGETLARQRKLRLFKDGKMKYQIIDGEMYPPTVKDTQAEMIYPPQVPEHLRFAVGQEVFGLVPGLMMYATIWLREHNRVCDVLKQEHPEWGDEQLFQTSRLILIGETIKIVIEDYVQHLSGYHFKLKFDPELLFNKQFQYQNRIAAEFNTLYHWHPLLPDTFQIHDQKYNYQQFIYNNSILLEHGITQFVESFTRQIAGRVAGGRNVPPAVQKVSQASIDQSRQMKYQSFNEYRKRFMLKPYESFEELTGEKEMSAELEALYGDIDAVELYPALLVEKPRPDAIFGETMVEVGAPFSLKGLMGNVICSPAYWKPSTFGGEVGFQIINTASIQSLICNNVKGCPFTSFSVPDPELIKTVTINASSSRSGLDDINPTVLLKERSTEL
Also on record: species or system Blood.

In series [7] the target is Prostaglandin G/H synthase 1 (Homo sapiens, UniProt P23219). Put plainly: Inhibition of COX-1 in human whole blood assessed as thromboxane B2 production by RIA.
Series [8] concerns Liver. Put plainly: Induction of nitric oxide production in Wistar rat liver homogenate assessed as nitrate level at 1 mM. In kind it is functional, tissue-based. Conditions: TDE = time-dependent effect.
The test system of series [9] is Liver. Briefly: Induction of nitric oxide production in Wistar rat liver homogenate assessed as NOx level at 1 mM. It is filed as functional, tissue-based. The settings on record: TDE = time-dependent effect.
The test system of series [10] is Liver. Put plainly: Induction of nitric oxide production in Wistar rat liver homogenate assessed as nitrite level at 1 mM. It is filed as functional, tissue-based. Conditions: TDE = time-dependent effect.
Series [11] has as its system Liver. Put plainly: Induction of nitric oxide production in Wistar rat liver homogenate assessed as nitrite level at 1 mM after 1 to 150 mins. It is filed as functional, tissue-based.
The test system of series [12] is Liver. Put plainly: Induction of nitric oxide production in Wistar rat liver homogenate assessed as nitrate level at 1 mM after 1 to 150 mins. In kind it is functional, tissue-based.
Series [13] has as its system Mus musculus. Put plainly: Analgesic activity in po dosed Swiss albino mouse assessed as reduction of acetic acid-induced writhing measured every 10 mins after 5 mins of administration. It is filed as functional, organism-based. In short, it runs like this: (§3)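 Male Swiss albino mice (23–25 g), compound given orally in CMC vehicle; writhing induced by 0.6% acetic acid (10 mL/kg) ip. Stretching movements counted for 10 min, starting 5 min after administration; percent reduction versus CMC-treated animals.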
For orientation: Writhing tests count abdominal constrictions after an irritant is injected.

The subject of series [14] is Thoracic aorta. Put plainly: Ex vivo vasorelaxant activity in Wistar rat endothelium thoracic aortic ring assessed as reduction of KCl-induced contraction in presence of guanylate cyclase inhibitor ODQ. It is filed as functional. The method, boiled down:
(§4)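 Endothelium-denuded thoracic aortic rings from male Wistar rats (250–350 g) in oxygenated Tyrode-type buffer at 37 °C, isometric tension recording. Rings precontracted with 30 mM KCl, then 3-fold increasing compound concentrations (1 nM–10 µM) added, also with 1 µM ODQ preincubated. Emax as % of KCl tone; pIC50; mean ± SE of 6–10 experiments.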

For series [15], the system named is Thoracic aorta. Put plainly: Ex vivo vasorelaxant activity in Wistar rat endothelium thoracic aortic ring assessed as reduction of KCl-induced contraction. It is filed as functional, tissue-based. The method, boiled down: as §4
Another series relates to J774. Briefly: Selectivity index, ratio of IC50 for COX-1 to IC50 for COX-2 in mouse J774 cells. It is filed as cell-based. In short, it runs like this:
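J774 macrophages stimulated 24 h with E. coli LPS (10 µg/mL) to induce COX-2, with or without compound (0.01–10 µM); supernatant PGE2 by RIA. Triplicate wells, three experiments, percent inhibition versus control, IC50 by sigmoidal fit; selectivity as COX-1/COX-2 IC50 ratio.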

The test system of series [16] is Mus musculus. Put plainly: Analgesic activity in Swiss albino mouse assessed as reduction of acetic acid-induced writhing at 10 mg/kg, po measured every 10 mins after 5 mins of administration relative to control. In kind it is functional. Also on record: scale not given: the % may be the effect or the level left. In short, it runs like this: as §3
A short description of series [17]: Stability of the compound in phosphate buffer saline assessed as compound remaining at pH 7.4 after 120 mins by LC-MS/MS analysis. It is filed as physicochemical. The settings on record: read-out: Stability. The method, boiled down: as §1
The nature of series [18]: Stability of the compound in simulated gastric fluid assessed as compound remaining at pH 1.5 after 30 mins by LC-MS/MS analysis. It is filed as physicochemical. The settings on record: read-out: Stability. The method, boiled down: as §2
Series [19] is described as follows: Stability of the compound in phosphate buffer saline assessed as compound remaining at pH 7.4 after 60 mins by LC-MS/MS analysis. The settings on record: read-out: Stability. It is filed as physicochemical. The method, boiled down: as §2
The subject of series [20] is Rattus norvegicus. Briefly: Drug metabolism in Wistar rat plasma assessed as 2-(1-(4-fluorophenyl)-2-methyl-5-(4-(methylsulfonyl)phenyl)-1H-pyrrol-3-yl)-N-(2-hydroxyethyl)acetamide metabolite at 10 mg/kg, iv up to 6 hrs by LC-MS/MS analysis. In kind it is ADME, organism-based. Also on record: dose 10 mg/kg, route intravenous. Conditions: in vivo. In short, it runs like this:
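Male Han Wistar rats, three per route, single 10 mg/kg/5 mL dose iv or po in 5% DMSO, 5% Cremophor EL, 0.1% Tween 80 in 150 mM phosphate buffer pH 7. Jugular-vein blood sampled, plasma methanol-precipitated, parent and hydroxy metabolite quantified by LC–MS/MS in positive ESI MRM mode (LLOQ 1–15 ng/mL).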

Chain of Prostaglandin G/H synthase 1 (P23219 whole entry): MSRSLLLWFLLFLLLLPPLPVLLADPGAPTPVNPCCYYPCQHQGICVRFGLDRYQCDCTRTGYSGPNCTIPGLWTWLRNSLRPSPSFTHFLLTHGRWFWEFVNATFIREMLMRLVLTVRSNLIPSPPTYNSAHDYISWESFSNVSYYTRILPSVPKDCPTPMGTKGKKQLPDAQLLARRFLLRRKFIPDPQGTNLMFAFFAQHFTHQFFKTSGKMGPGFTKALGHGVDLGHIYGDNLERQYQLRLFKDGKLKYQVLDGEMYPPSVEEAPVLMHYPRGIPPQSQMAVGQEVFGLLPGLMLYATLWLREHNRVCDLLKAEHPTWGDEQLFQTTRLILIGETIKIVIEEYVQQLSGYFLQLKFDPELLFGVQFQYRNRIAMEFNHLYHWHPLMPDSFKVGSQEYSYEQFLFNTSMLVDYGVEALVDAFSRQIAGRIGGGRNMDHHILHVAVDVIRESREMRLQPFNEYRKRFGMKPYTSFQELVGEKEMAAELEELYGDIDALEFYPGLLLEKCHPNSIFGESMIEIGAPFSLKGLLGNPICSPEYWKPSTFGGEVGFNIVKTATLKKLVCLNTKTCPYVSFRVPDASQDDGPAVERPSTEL

With `Cc1c(CC(=O)NCCO[N+](=O)[O-])cc(-c2ccc(S(C)(=O)=O)cc2)n1-c1ccc(F)cc1`, the Vdss – broadly, a proportionality between amount in the body and measured concentration, not a real space – in the series with Rattus norvegicus [1] amounted to 367 mL. Moreover, the remaining at 1 h in series [2], in series [4] and in [19] was 100% throughout. Further, the remaining at 0.5 h in [3] and in series [18] was 100% throughout. For the same molecule, in [5], the concentration in solution (solubility at 1.5 h) came to 147 µM (≈ 69.9 µg/mL). Also, the IC50 – broadly, the midpoint of a concentration-inhibition curve – in series [6] was 1700 nM; in [7], 600 nM; with Thoracic aorta [15] it was 4900 nM. For the same molecule, the Activity result is “tde” in the series with Liver [8]; “tde” in the series with Liver [9]; “tde” in the series on Liver [10]; 27 µM in the series on Liver [11]; 38.3 µM in the series with Liver [12]; “Dose-dependent effect” with Mus musculus [13]. Moreover, the Activity in the series on Mus musculus [16] amounted to 63%. The result with Thoracic aorta [14] was inactive. The Ratio IC50 with J774 is > 42. The remaining at 2 h in series [17] was found to be 100%. Further, the Drug metabolism result in the series with Rattus norvegicus [20] was “Active”.
